# Laboratory results: publication PMC3428850 (Molecular cancer therapeutics, 2012)
# Values joined by “and” are separate entries in the source; they are usually repeats but may differ in a detail not shown here. Identical values can stand only once. Like-named read-outs stand apart in the source and are kept apart here.
# Legend:
# [1] = system: PI-3K; experiment: PI-3K-dependent AKT phosphorylation; format: cell-based, human; conditions: read-out: IC50 PI-3K-mediated AKT phosphorylation; MCF7 cells, IGF-1 stimulated
# Summary of the method: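 MCF7 cells in RPMI 1640/10% FBS. Exposed to a concentration range of test compound for 1 h, then 50 ng/ml IGF-1 for 30 min. Western blot of AKT Ser473 relative to total AKT. Rise above unstimulated baseline in treated cells expressed as % of the rise in control cells. Mean of three independent experiments fitted to a sigmoidal dose-response curve for IC50.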
# [2] = system: PI-3K; experiment: PI-3K-dependent AKT phosphorylation; format: cell-based, human; conditions: SW620 cells
# [3] = system: LoVo cells; experiment: cell growth inhibition, SRB assay, 5-day continuous exposure; format: cell-based, human
# Summary of the method: (§1)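 Human cancer cells in RPMI 1640 with 10% FBS, penicillin/streptomycin, at 37 °C and 5% CO2. Test compound (10 mM DMSO stock) given by continuous exposure for 5 days. Growth measured by SRB assay. […] Means ± SD of 3 independent experiments.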
# [4] = system: MCF7 cells; experiment: as above; format: cell-based, human
# Summary of the method: as §1
# [5] = system: MDA-MB-231 cells; experiment: as above; format: cell-based; conditions: Homo sapiens, MDA-MB-231, 120 h
# Summary of the method: as §1
# [6] = system: T47D cells; experiment: clonogenic survival assay; format: cell-based, human
# Summary of the method: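 Cells in RPMI 1640/10% FBS were exposed in 6-well plates for 16 h to etoposide or doxorubicin with or without test compound (1 μM), or to test compound alone. Cells then harvested and reseeded in drug-free medium. Colonies stained with crystal violet after 10-14 days and counted automatically. Fold enhancement = survival with cytotoxic alone / survival with cytotoxic + 1 μM test compound. Means ± SD, n = 3.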
# [7] = system: M059-Fus-1 cells; experiment: clonogenic survival assay, DNA-PKcs-proficient cells; format: cell-based, human
# Summary of the method: (§2)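 Human glioblastoma M059J cells (DNA-PKcs-deficient) and M059-Fus-1 cells (chromosome 8 transfected; G-418 200 μg/ml) in DMEM/10% FBS. Etoposide or doxorubicin alone or with 1 μM test compound, or test compound alone, for 16 h. Reseeded drug-free. Crystal violet colony counts after 10-14 days. Fold enhancement as survival ratio. Means ± SD, n = 3.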
# [8] = system: M059J cells; experiment: clonogenic survival assay, DNA-PKcs-deficient cells; format: cell-based, human; conditions: M059J
# Summary of the method: as §2
# [9] = plasma pharmacokinetics following different routes of administration; format: in vivo, Balb C mice; conditions: for CL: mice
# Summary of the method: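 Female Balb C mice given test compound at 10 mg/kg i.v., i.p. or p.o. Vehicle: equimolar phosphoric acid in sterile saline, final pH 5. Plasma sampled at 5-360 min, 3 mice per time point. Plasma levels by LC-MS/MS. PK parameters calculated from mean values.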
# [10] = format: in vivo, mice; conditions: for concentration at 60 min / concentration at 120 min: female, CD1-nu/nu (athymic), mouse, intravenous, 12.5 mg/kg
# Summary of the method: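 Female athymic CD1-nu/nu mice kept in SPF isolators, bearing MCF7 or SW620 xenografts (650 mm³). Test compound 12.5 mg/kg i.v. in equimolar phosphoric acid/saline, pH 5. Tumours homogenised in PBS (1:3 w/v) on ice. Plasma and tumour concentrations by LC-MS/MS. Means ± SD of 3 mice per time point.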
# [11] = target: DNA-PK (Homo sapiens, UniProt P78527); experiment: DNA-PK ex vivo pharmacodynamic assay, p53 peptide; parameters: species or system mice; conditions: SW-620, mouse, iv, read-out: inhibition of DNA-PK activity ex vivo in tumour
# Summary of the method: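 SW620 s.c. xenografts in female athymic CD1-nu/nu mice. Test compound 2.5 or 25 mg/kg i.v. (vehicle equimolar phosphoric acid, pH 5) or vehicle alone. Killed after 1 or 4 h. Tumours excised and homogenised. DNA-PK activity by ELISA of DNA-PK-dependent p53 peptide (Ser15) phosphorylation in homogenates. 3 mice per time point, mean ± SD.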
# [12] = system: SW620 xenografts; experiment: anti-tumour efficacy study, SW620 xenografts; format: in vivo, mice
# Summary of the method: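 Female athymic CD1-nu/nu mice with s.c. SW620, n = 5/group, treated once tumours were palpable (~5 × 5 mm, day 8-10). Controls: saline i.p. daily. Test compound 10 mg/kg i.p. for 5 days. Etoposide phosphate 11.35 mg/kg i.p. (10 mg/kg etoposide) daily × 5. Combination: test compound i.p. once or twice daily × 5, first dose just before etoposide. Caliper volume a²×b/2; median RTV (day 0 = 1); time to RTV4.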
# [13] = solubility; format: physicochemical; conditions: compared with NU7441
# [14] = target: PI-3K δ (Homo sapiens, UniProt O00329); experiment: cell-free assay, PI-3K isoforms; format: biochemical; conditions: Supplementary Figure 1
# Sequence of PI-3K δ (O00329 whole entry, species assumed, canonical isoform): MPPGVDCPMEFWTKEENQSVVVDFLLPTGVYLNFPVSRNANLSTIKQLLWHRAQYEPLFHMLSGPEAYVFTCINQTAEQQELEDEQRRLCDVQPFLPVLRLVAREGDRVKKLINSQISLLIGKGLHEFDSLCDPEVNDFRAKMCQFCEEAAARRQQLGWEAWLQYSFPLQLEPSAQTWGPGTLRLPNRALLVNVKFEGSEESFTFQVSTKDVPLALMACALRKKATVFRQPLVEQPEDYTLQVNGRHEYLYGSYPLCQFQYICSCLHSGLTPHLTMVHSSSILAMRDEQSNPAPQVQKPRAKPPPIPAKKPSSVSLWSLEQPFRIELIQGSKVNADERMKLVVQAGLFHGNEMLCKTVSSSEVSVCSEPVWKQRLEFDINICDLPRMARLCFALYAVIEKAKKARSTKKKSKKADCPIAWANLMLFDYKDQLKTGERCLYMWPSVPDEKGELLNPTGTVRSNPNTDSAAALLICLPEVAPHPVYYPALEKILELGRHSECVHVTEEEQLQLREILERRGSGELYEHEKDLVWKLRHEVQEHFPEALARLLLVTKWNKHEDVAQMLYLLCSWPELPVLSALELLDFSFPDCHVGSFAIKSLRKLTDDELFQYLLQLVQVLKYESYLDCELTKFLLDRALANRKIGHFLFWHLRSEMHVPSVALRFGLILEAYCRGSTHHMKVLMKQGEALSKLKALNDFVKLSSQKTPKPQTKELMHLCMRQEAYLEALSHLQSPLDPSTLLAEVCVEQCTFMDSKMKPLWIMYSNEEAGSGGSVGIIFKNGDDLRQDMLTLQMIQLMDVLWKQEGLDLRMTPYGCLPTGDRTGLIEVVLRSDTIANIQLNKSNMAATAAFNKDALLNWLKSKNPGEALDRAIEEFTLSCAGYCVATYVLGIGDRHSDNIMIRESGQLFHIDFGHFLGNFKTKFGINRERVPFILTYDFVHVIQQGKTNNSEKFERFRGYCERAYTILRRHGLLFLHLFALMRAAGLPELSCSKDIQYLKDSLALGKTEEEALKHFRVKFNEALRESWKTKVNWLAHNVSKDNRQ
# Sequence of PI-3K δ (P27986 whole entry partner, species assumed, canonical isoform): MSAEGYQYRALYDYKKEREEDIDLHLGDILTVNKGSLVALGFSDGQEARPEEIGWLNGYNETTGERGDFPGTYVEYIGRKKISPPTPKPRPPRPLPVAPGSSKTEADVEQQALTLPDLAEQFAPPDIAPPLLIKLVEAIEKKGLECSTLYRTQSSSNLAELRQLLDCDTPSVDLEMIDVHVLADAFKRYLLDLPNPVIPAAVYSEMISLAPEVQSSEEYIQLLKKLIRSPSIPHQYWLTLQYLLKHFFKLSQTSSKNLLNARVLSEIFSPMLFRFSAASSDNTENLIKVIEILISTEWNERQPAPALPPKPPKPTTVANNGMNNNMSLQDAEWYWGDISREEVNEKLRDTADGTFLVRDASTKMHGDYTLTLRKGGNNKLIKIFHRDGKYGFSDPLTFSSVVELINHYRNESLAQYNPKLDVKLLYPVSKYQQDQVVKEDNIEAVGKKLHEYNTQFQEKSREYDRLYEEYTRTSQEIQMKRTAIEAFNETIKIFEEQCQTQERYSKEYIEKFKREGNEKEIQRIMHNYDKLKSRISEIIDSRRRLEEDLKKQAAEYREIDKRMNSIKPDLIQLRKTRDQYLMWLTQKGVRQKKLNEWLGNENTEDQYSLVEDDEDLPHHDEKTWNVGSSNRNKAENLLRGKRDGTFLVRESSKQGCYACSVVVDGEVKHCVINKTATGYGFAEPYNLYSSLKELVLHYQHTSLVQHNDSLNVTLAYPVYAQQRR
# [15] = target: PI-3K γ (Homo sapiens, UniProt P48736); experiment: cell-free assay, PI-3K isoforms; format: biochemical; conditions: Supplementary Figure 1
# Sequence of PI-3K γ (P48736 whole entry, species assumed, canonical isoform): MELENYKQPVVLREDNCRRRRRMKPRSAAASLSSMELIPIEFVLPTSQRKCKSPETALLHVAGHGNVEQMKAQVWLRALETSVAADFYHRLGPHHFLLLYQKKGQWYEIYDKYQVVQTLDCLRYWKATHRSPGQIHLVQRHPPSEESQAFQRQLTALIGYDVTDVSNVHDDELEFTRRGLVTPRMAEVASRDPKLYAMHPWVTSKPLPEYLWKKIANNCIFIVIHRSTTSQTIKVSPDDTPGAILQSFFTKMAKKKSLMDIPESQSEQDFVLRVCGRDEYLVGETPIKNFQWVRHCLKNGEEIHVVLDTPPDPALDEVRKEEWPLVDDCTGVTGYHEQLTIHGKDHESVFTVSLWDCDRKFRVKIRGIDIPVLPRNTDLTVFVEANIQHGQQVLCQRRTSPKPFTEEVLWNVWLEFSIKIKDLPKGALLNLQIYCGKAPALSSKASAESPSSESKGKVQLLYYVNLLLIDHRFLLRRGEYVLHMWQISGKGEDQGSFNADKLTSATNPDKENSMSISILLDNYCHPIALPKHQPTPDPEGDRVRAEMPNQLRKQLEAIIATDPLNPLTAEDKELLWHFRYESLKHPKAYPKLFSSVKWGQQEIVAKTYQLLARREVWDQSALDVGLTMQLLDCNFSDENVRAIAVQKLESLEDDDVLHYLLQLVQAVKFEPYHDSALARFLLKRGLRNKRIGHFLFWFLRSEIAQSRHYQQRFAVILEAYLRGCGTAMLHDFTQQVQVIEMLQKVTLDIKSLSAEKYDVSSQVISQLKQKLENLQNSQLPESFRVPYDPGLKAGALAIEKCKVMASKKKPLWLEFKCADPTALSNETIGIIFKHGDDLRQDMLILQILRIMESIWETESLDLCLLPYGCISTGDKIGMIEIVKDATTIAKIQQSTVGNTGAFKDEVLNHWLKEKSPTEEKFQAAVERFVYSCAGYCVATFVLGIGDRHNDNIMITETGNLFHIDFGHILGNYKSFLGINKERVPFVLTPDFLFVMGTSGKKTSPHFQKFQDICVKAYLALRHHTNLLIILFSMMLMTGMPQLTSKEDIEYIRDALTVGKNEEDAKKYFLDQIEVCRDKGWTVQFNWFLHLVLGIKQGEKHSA
# [16] = female, Balb C, mouse, ip, 10 mg/kg
# [17] = female, Balb C, mouse, iv, 10 mg/kg
# [18] = female, Balb C, mouse, po, 10 mg/kg
smiles,measurement,setting,value
"CCN1CCN(CC(=O)Nc2ccc(-c3cccc4c(=O)cc(N5CCOCC5)oc34)c3sc4ccccc4c23)CC1 [KU-0060648, 2-(4-ethylpiperazin-1-yl)-N-(4-(2-morpholino-4-oxo-4H-chromen-8-yl)dibenzo[b,d]thiophen-1-yl)acetamide]",IC50,[1],0.039 µM and 0.04 µM
same,inhibition of AKT phosphorylation,[2]; at 10 μM,42%
same,IC50,"[2]; read-out: IC50 PI-3K-mediated AKT phosphorylation, IGF-1 stimulated",> 10 µM
same,"total cell growth over 5 days, of DMSO treated controls",[3]; 1 μM,10%
same,GI50,"[3]; Homo sapiens, 120 h",0.21 µM
same,inhibition at 1 µM,"[3]; Homo sapiens, 120 h, read-out: inhibition of cell growth",> 50%
same,GI50,"[4]; Homo sapiens, MCF7, 120 h",0.27 µM
same,"total cell growth over 5 days, of DMSO treated controls","[4]; MCF7, 1 μM",4%
same,inhibition of cell growth,"[4]; MCF7, 1 μM, 5 days, 1 µM",> 95% and > 50%
same,GI50,[5],1 µM
same,inhibition at 1 µM,[5]; read-out: inhibition of cell growth,> 50%
same,Fold enhancement of doxorubicin cytotoxicity (survival cytotoxic alone/survival cytotoxic + 1 μM KU-0060648),"[6]; 100 nM doxorubicin, 16 hr",58±35 fold
same,overall cell survival (clonogenic),"[6]; 1 μM, 16 hr exposure, single agent",≥ 80%
same,fold enhancement of etoposide cytotoxicity,"[7]; M059-Fus-1, 1 μM KU-0060648, 16 hours",4 fold
same,fold enhancement of doxorubicin cytotoxicity,"[7]; M059-Fus-1, 1 μM KU-0060648, depending on the doxorubicin concentration",up to 32 fold
same,"reduction in cell viability, compound alone","[7]; M059-Fus-1, 1 μM, 16 hours",< 5%
same,fold enhancement of doxorubicin cytotoxicity,[8]; 1 μM KU-0060648,1.4 fold
same,"reduction in cell viability, compound alone","[8]; 1 μM, 16 hours",< 5%
same,CL,[9]; 10 mg/kg i.p,3.24 L/h/kg
same,CL,[9]; 10 mg/kg p.o,2.1 L/h/kg
same,AUC(0-inf),[9]; [16],3.15 µg·h/mL
same,Cmax,[9]; [16],0.9 µg/mL
same,Tmax,[9]; [16],0.5 h
same,bioavailability,[9]; [16],78%
same,half-life,[9]; [16],1.77 h
same,AUC(0-inf),[9]; [17],4.03 µg·h/mL
same,Cmax,[9]; [17],1.9 µg/mL
same,Tmax,[9]; [17],0.0833 h
same,clearance,[9]; [17],2.46 L/h/kg
same,half-life,[9]; [17],1.7 h
same,AUC(0-inf),[9]; [18],4.78 µg·h/mL
same,Cmax,[9]; [18],0.9 µg/mL
same,Tmax,[9]; [18],2 h
same,bioavailability,[9]; [18],119%
same,half-life,[9]; [18],2.37 h
same,concentration maintained in the tumour,"[10]; SW620 xenografts, 12.5 mg/kg i.v., for at least 4 hours",over 1 μM
same,concentration at 60 min,[10]; plasma,2.1 ± 0.5 µM
same,concentration at 120 min,[10]; plasma,0.7 ± 0.2 µM
same,concentration at 60 min,[10]; tumour (SW620 xenograft),4.9 ± 0.3 µM
same,concentration at 120 min,[10]; tumour (SW620 xenograft),2.9 ± 0.4 µM
same,inhibition at 25 mg/kg,[11],~100%
same,maximum body weight loss,[12]; SW620 tumour-bearing mice,no body weight loss
same,fold increase of etoposide-induced tumour growth delay,[12]; in both SW620 and MCF7 xenografts,up to 4.5 fold
same,fold greater solubility,[13],> 500 fold
same,potency rank among the four PI-3K isoforms,[14],greatest potency
same,potency rank among the four PI-3K isoforms,[15],least potency
